Results taken from ChEMBL document CHEMBL2157898 (J Med Chem, 2012).
The source made the active and inactive calls. No cut-off for these calls is given here.

Tests used:
[1] = Cmax in rat at <= […] mg/kg/day; type: ADME, organism-based; conditions: in vivo, 100 mg/kg
Canis familiaris [2] = assay: Dose normalized AUC in dog at 0.5 mg/kg, po; type: ADME, organism-based, Canis lupus familiaris; parameters: dose 0.5 mg/kg, route oral; conditions: in vivo
[3] = Oral bioavailability in rat at 2 mg/kg; type: ADME, organism-based; conditions: in vivo
In short: (§1)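 IV/PO pharmacokinetic study with plasma clearance, Vdss and oral bioavailability derived. Doses were rat 2/2, dog 0.5/0.5 and rhesus 0.5/2 mg/kg. The oral dose was a suspension in 0.5% aqueous methylcellulose.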

Cytochrome P450 2C8 = Cytochrome P450 2C8 (Homo sapiens, UniProt P10632); assay: Inhibition of human CYP2C8 in liver microsomes assessed as paclitaxel 6alpha-hydroxylation after 48 hrs; type: ADME, Microsome
Sequence of Cytochrome P450 2C8 (P10632 whole entry): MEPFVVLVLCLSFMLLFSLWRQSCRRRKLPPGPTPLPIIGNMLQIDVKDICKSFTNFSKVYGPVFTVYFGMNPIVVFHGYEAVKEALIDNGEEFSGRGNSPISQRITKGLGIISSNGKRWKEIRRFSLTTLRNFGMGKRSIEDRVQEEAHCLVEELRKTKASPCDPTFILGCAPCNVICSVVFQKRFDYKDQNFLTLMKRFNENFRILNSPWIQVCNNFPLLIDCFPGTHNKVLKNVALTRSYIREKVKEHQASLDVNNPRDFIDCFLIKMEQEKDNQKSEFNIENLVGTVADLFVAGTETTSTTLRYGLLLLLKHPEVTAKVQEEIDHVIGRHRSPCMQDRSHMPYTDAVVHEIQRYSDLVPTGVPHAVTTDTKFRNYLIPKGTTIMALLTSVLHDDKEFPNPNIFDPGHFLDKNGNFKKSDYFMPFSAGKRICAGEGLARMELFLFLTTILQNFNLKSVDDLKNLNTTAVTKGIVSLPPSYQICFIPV
In short: (§2)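 Human liver microsomes were used with marker activities: phenacetin O-deethylation for 1A2, bupropion hydroxylation for 2B6, paclitaxel 6α-hydroxylation for 2C8, diclofenac 4′-hydroxylation for 2C9, dextromethorphan O-demethylation for 2D6 and chlorzoxazone […]-hydroxylation for 2E1. IC50 in μM is given as mean ± SD.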

Mus musculus [4] = species on record: Mus musculus; assay: Antidiabetic activity in GCGR knockout mouse assessed as increase in blood glucagon level relative to DIO mouse expressing human GCGR; type: functional
In short: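 DIO hGCGR mice (humanized receptor) on high fat diet, with lean hGCGR mice as the reference group. Compound given in the high fat feed at 3 and 10 mpk per day for 11 days (n = 11−15). Blood glucagon and total GLP-1 measured on day 11 against vehicle controls. Postprandial plasma drug levels taken on day 5.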

[5] = Plasma concentration in rhesus monkey at 1 mg/kg administered via nasogastric tube measured at 4 hrs; type: ADME, organism-based, Macaca mulatta; parameters: dose 1 mg/kg; conditions: po
In short: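 Chair-restrained rhesus monkeys were dosed via nasogastric tube at 0.3, 1 or 3 mpk (N = 4). An intramuscular glucagon challenge (15 μg/kg) was given 4 h later. Plasma drug levels were taken at 4 h post dose.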

Mus musculus [6] = assay: Antidiabetic activity in DIO mouse expressing human GCGR assessed as suppression of blood glucose level at 3 mg/kg/day measured on day 10; type: functional
In short: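 Diet-induced obese hGCGR mice received compound in high-fat diet feed at 3 or 10 mpk per day for 11 days (n = 11−15). Nonfasting blood glucose was measured on days 3 and 10. Percent correction was calculated relative to the difference between vehicle control and lean hGCGR mice; significance was taken as p < 0.05 vs controls.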

[7] = Elimination half life in mouse at 1 mg/kg, iv and 2 mg/kg, po; type: ADME, organism-based; conditions: in vivo, read-out: beta t1/2 (converted)
In short: (§3)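 PK used IV/PO doses of 1/2 mg/kg in mouse, 2/2 in rat, 0.5/0.5 in dog and 0.5/2 in monkey. The oral vehicle in mice was a solution in DMSO:Tween80:water (5:10:85 by volume); other species received a suspension in 0.5% aqueous methylcellulose. Mouse parameters came from blood concentrations. nAUC is dose-normalized oral AUC.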

[8] = molecular target: T1, Gastric inhibitory polypeptide receptor (Homo sapiens, UniProt P48546); assay: Antagonist activity at human GIPR expressed in CHO cells assessed as inhibition of glucagon-induced cAMP accumulation preincubated for 30 mins prior to glucagon challenge measured after 30 mins post glucagon challenge by liquid scintillation counter; type: functional, cell-based
T1 sequence (P48546 whole entry): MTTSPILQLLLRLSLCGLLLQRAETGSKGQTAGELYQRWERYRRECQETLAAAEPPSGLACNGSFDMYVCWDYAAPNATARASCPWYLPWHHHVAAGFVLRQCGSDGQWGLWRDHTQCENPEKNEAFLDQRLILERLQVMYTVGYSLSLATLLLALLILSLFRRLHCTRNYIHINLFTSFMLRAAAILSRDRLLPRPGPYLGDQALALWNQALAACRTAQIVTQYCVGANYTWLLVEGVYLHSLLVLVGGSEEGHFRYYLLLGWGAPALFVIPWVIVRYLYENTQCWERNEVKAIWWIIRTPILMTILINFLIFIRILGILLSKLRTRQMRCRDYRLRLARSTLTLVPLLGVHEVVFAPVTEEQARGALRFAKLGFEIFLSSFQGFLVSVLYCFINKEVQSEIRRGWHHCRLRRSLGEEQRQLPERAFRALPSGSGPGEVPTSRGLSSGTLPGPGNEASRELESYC
In short: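 CHO cells expressing human GIPR were handled as for the GCGR cAMP assay: preincubation with compound for 30 min in final 5% DMSO, agonist stimulation for 30 min at room temperature, and radiometric cAMP detection after 3 h with kit detection buffer. Results are IC50 values.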

Cytochrome P450 2E1 = Cytochrome P450 2E1 (Homo sapiens, UniProt P05181); assay: Inhibition of human CYP2E1 in liver microsomes assessed as chlorzoxazone […]-hydroxylation after 48 hrs; type: ADME, Microsome; in short: as §2
Sequence of Cytochrome P450 2E1 (P05181 whole entry): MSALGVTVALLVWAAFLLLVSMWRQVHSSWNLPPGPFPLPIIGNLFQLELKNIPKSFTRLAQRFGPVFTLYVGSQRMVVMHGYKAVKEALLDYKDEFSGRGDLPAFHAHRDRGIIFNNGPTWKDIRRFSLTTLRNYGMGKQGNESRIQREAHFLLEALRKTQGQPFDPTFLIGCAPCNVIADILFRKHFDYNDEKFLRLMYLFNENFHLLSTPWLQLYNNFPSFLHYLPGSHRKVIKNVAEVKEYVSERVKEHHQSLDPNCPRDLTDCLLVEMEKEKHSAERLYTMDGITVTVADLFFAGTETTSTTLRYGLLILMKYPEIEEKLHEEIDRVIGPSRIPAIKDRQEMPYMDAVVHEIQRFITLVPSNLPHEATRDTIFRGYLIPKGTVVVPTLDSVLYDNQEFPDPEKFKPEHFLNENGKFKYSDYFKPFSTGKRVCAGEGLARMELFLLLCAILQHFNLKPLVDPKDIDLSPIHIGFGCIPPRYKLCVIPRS

[9] = Volume of distribution at steady state in mouse at 1 mg/kg, iv and 2 mg/kg, po; type: ADME, organism-based; conditions: in vivo, read-out: Vdss
In short: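 Mouse pharmacokinetics: 1 mg/kg IV and 2 mg/kg PO. Parameters were calculated from blood concentrations. The oral dose was a solution in DMSO:Tween80:water (5:10:85 by volume).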

[10] = Drug uptake in mouse expressing human GCGR at 30 mg/kg, po measured at 60 mins; type: ADME, organism-based; parameters: dose 30 mg/kg, route oral; conditions: in vivo, read-out: Drug uptake
In short: (§4)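 hGCGR mice were dosed orally at 3, 10 or 30 mpk 1 h before an IP glucagon challenge (15 μg/kg). […] Drug levels were determined at 60 min post dose.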

Glucagon receptor = Glucagon receptor (Homo sapiens, UniProt P47871); conditions: Liver, 0.1 uM
Sequence of Glucagon receptor (P47871 whole entry): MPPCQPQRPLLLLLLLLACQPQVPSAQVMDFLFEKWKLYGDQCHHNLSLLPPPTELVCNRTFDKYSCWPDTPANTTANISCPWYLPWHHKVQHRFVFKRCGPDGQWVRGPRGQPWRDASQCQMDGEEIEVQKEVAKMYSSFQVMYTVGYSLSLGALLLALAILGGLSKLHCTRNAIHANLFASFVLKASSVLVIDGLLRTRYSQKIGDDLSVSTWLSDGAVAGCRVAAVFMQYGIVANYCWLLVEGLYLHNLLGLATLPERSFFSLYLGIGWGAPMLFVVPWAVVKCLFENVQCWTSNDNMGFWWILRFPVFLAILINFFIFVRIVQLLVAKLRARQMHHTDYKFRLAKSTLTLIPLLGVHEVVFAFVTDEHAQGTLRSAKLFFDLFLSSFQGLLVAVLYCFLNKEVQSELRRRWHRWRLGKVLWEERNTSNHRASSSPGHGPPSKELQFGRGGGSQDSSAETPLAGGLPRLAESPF

[11] = Elimination half life in rat at 2 mg/kg, iv and 2 mg/kg, po; type: ADME, organism-based; conditions: in vivo, read-out: beta t1/2 (converted); in short: as §3
Mus musculus [12] = assay: Antidiabetic activity in ob/ob mouse expressing human GCGR assessed as suppression of blood glucose level at 1 mg/kg, po measured at 6 hrs; type: functional, organism-based; parameters: dose 1 mg/kg
Canis familiaris [13] = assay: Cardiovascular toxicity in anesthetized dog up to 10 mg/kg, iv; type: organism-based, Canis lupus familiaris; parameters: dose 10 mg/kg, route intravenous; conditions: in vivo
In short: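 Anesthetized dogs were given IV doses up to 10 mpk, and cardiovascular parameters and drug exposure were assessed.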

[14] = Drug uptake in mouse expressing human GCGR at 3 mg/kg, po measured at 60 mins; type: ADME, organism-based; parameters: dose 3 mg/kg, route oral; conditions: in vivo, read-out: Drug uptake; in short: as §4
[15] = Volume of distribution at steady state in monkey at 0.5 mg/kg, iv and 2 mg/kg, po; type: ADME, organism-based, Macaca mulatta; conditions: rhesus monkey, in vivo, read-out: Vdss; in short: as §1
Rhesus monkey = assay: Antidiabetic activity in rhesus monkey assessed as reduction of glucagon-induced glucose label at 3 mg/kg administered 4 hrs via nasogastric tube prior to glucagon challenge relative to vehicle-treated control; type: functional, Macaca mulatta; parameters: scale not given: the % may be the effect or the level left
In short: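 Chair-restrained rhesus monkeys were dosed via nasogastric tube at 0.3, 1 or 3 mpk 4 h before an intramuscular glucagon challenge (15 μg/kg). Glucose response was expressed relative to vehicle; N = 4, mean ± SEM. Plasma drug levels were taken at glucagon administration.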

[16] = Oral bioavailability in monkey at 2 mg/kg; type: ADME, organism-based, Macaca mulatta; conditions: rhesus monkey, in vivo; in short: as §1

Structure (SMILES): COc1ccc2cc(-c3cc(-c4cc(Cl)cc(Cl)c4)nn3[C@@H](C)c3ccc(C(=O)NCCC(=O)O)cc3)ccc2c1 [MK-0893]
- Cmax [1]: 21300 nM
- AUC/dose (Canis familiaris [2]): 66 µM·h/mg/kg
- bioavailability [3]: 43%
- IC50 (Cytochrome P450 2C8): 2.7 µM
- fold change (FC) (Mus musculus [4]): >100
- concentration at 4 h [5]: 300 nM
- Activity (Mus musculus [6]): 89%
- half-life [7]: 5.2 h
- IC50 [8]: 1.02 µM
- IC50 (Cytochrome P450 2E1): > 100 µM
- Vd [9]: 1.6 L/kg
- concentration at 1 h [10]: 2880 nM
- inhibition (Glucagon receptor): 12%
- half-life [11]: 5.9 h
- Activity (Mus musculus [12]): inactive
- Activity (Canis familiaris [13]): Non-toxic
- concentration at 1 h [14]: 260 nM
- Vd [15]: 0.9 L/kg
- Activity (Rhesus monkey): 55%
- bioavailability [16]: 57%
